# ChEMBL document CHEMBL3822450, “Novel c-Met inhibitory olive secoiridoid semisynthetic analogs for the control of invasive breast cancer” (Eur J Med Chem, 2016)
# Legend:
# cells = conditions: Homo sapiens, MCF-10A, 24 h
# [1] = biological target: Hepatocyte growth factor receptor (Homo sapiens, UniProt P08581); experiment: Inhibition of recombinant human N-terminal His-tagged cytoplasmic c-MET kinase domain (956 to 1390 residues) phosphorylation expressed in baculovirus expression system using Tyr peptide-6 substrate incubated for 1 hr in presence of ATP by Z-Lyte assay
# MDA-MB-231 [2] = experiment: cells; conditions: Homo sapiens, MDA-MB-231, 72 h
# MDA-MB-468 [3] = experiment: cells; conditions: Homo sapiens, MDA-MB-468, 72 h
# MDA-MB-231 [4] = experiment: cells; conditions: Homo sapiens, MDA-MB-231, 24 h
# [5] = Cytotoxicity against human MCF10A cells assessed as inhibition of HGF-induced cell growth up to 80 uM incubated for 24 hrs by MTT assay; assay type: cell-based; conditions: mcf-10a
# MDA-MB-231 [6] = experiment: Antiproliferative activity against human MDA-MB-231 spheroids expressing c-MET assessed as inhibition of HGF-induced spheroid growth measured every 4 hrs for 72 hrs by cell tracker red dye based 3D spheroid disaggregation assay; assay type: functional
# Method in brief: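 CellTracker Red-labelled cells, 1,000/well in ultra-low-attachment round-bottom wells with phenol-red-free DMEM, 10% FBS, 5% Matrigel; single spheroid formed over 24 h, then HGF stimulation with compound or DMSO; imaged every 4 h for 72 h at 37°C; average red-object area gives fold increase in spheroid size; 8 spheroids/group, repeated twice.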
# MDA-MB-231 [7] = experiment: Effect on total c-MET protein level in human MDA-MB-231 cells at 1 to 10 uM after 72 hrs by Western blot analysis; conditions: mda-mb-231, 72 h
# Method in brief: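 HGF-stimulated cells treated 72 h with 1, 5 or 10 µM or vehicle; RIPA lysates, BCA-normalised, SDS-PAGE, PVDF, blocked in 2% BSA/TBST; primary antibodies (1:1,000) overnight at 4°C against total c-Met and phospho-c-Met Y1234/1235, HRP secondary, ECL detection; β-tubulin loading control.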
# MDA-MB-231 [8] = experiment: Antiproliferative activity against human MDA-MB-231 cells expressing c-MET assessed as inhibition of HGF-induced cell growth incubated for 72 hrs by MTT assay
# MDA-MB-468 [9] = experiment: Antiproliferative activity against human MDA-MB-468 cells expressing c-MET assessed as inhibition of HGF-induced cell growth incubated for 72 hrs by MTT assay
Structure (SMILES),IC50 (cells) [µM],IC50 [1] [µM],IC50 (MDA-MB-231 [2]) [µM],IC50 (MDA-MB-468 [3]) [µM],IC50 (MDA-MB-231 [4]) [µM],also measured
COc1cc(/C=C/C(=O)OCCc2ccc(O)c(N)c2)cc(OC)c1O,186,,,,,
COC(=O)C1=CO[C@@H](C)[C@@H](C=O)[C@@H]1CC(=O)OCCc1ccc(O)cc1,,> 20,80.4,93.7,13.8,
COc1cc(/C=C/C(=O)OCCc2ccc(N)nc2)ccc1O,213,,,,,
COc1cc(/C=C/C(=O)OCCc2ccc(O)c(O)c2)ccc1N,244,,,,,
COc1cc(/C=C(\C#N)C(=O)OCCc2ccc(O)cc2)cc(Br)c1O,,> 20,83.2,89.2,40.6,
COc1cc(/C=C/c2nc(-c3ccc(O)cc3)no2)cc(OC)c1O,,> 20,72.3,79.1,16.3,
COc1cc(/C=C/C(=O)OCCc2ccc(N)nc2)cc(OC)c1O,210,,,,,
COc1cc(/C=C/C(=O)OCCCc2ccc(O)cc2)cc(OC)c1O,203,,,,,
COc1cc(/C=C/C(=O)Oc2ccc(O)cc2C(C)=O)cc(OC)c1O,,> 20,11.8,15.9,8.1,
COc1cc(/C=C/C(=O)OCc2cc(OC)c(O)c(OC)c2)cc(OC)c1O,172,,,,,
COc1cc(CCC(=O)OCCc2ccc(O)cc2)cc(OC)c1O,,> 20,91.3,92.2,> 50,
COc1cc(/C=C/C(=O)OCc2cc(OC)c(O)c(OC)c2)ccc1O,168,,,,,
COc1cc(/C=C/C(=O)OCCCc2ccc(O)cc2)ccc1O,190,,,,,
COc1cc(/C=C\C(=O)OCCc2ccc(OC)c(OC)c2)ccc1O,223,> 20,8.2,9.9,6.2,
COc1ccc(CCOC(=O)/C=C\c2cc(OC)c(O)c(OC)c2)cc1OC,,> 20,10.1,10.5,8.1,
COc1cc(CCOC(=O)/C=C/c2cc(OC)c(O)c(OC)c2)ccc1O,,,,,,Activity [5]: Non-toxic; growth inhibition (GI) (MDA-MB-231 [6]): Dose-dependent effect; Activity (MDA-MB-231 [7]): Non-toxic; growth inhibition (GI) (MDA-MB-231 [8]): Dose-dependent effect; growth inhibition (GI) (MDA-MB-468 [9]): Dose-dependent effect
COc1ccc(CCOC(=O)/C=C/c2cc(OC)c(O)c(OC)c2)cc1OC,214,> 20,9.2,8.6,7.8,
OCCc1ccc(O)cc1 [TYROSOL],,> 20,> 100,> 100,> 50,
COc1cc(/C=C/C(=O)Oc2ccc(O)cc2C(C)=O)ccc1O,,> 20,10.6,14.2,8.3,
COc1cc(/C=C/COC(=O)/C=C/c2ccc(O)c(OC)c2)ccc1O,,> 20,22.3,25.6,19.8,
COc1cc(C=C(S)C(=O)OCCc2ccc(O)cc2)ccc1O,,> 20,68.8,74.5,30.4,
COc1cc(/C=C/C(=O)NCCc2ccc(O)cc2)cc(OC)c1O [TRANS-N-SINAPOYLTYRAMINE],,> 20,72.8,80.2,> 50,
O=C(/C=C/c1ccc(O)cc1)OCCc1ccc(O)c(O)c1,,> 20,16,20.3,12.7,
COc1cc(/C=C/C(=O)OCCc2ccc(OC)c(OC)c2)ccc1O,274,> 20,7.3,8.9,5.4,
COc1cc(/C=C/C=N/CCc2ccc(O)cc2)cc(OC)c1O,,> 20,89.9,91.1,4.6,
COc1cc(/C=C/COC(=O)/C=C/c2cc(OC)c(O)c(OC)c2)ccc1O,,> 20,27.9,31.2,18.8,
